Measured values taken from ChEMBL document CHEMBL2176922, “Benzofuroxane derivatives as multi-effective agents for the treatment of cardiovascular diabetic complications. Synthesis, functional evaluation, and molecular modeling studies” (J Med Chem, 2012).
Calls of active or inactive are those of the source. No cut-off for these calls is given here.

Legend:
Rattus norvegicus = species on record: Rattus norvegicus; assay: Inhibition of Aldehyde reductase in Sprague-Dawley albino rat at 100 uM
Procedure, shortened: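 Rat kidney ALR1 at 37 °C with 20 mM sodium D-glucuronate and 0.12 mM NADPH (stock levels), dialyzed enzyme, 0.1 M sodium phosphate pH 7.2; rate calibrated to 0.015 absorbance unit/min. NADPH oxidation followed at 340 nm; blank without substrate. Percent inhibition at 100 μM.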

[1] = target: Aldo-keto reductase family 1 member B1 (Rattus norvegicus, UniProt P07943); assay: Inhibition of Sprague-Dawley albino rat lens ALR2 by spectrophotometry; assay type: tissue-based, Lens of camera-type eye
Liver = assay: Induction of NO generation in Sprague-Dawley albino rat liver homogenate at 10^-4 M after 1 hr by Griess reaction; assay type: functional, tissue-based
Procedure, shortened: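 Rat liver rinsed in ice-cold sucrose buffer (100 mM K2HPO4, 1 mM EDTA, 1.15% KCl, 0.25 M sucrose, 0.1% EtOH, pH 7.4), homogenized 1/6 w/v, gauze-filtered, spun 600g 10 min at 0 °C to remove nuclei. Incubated with compound 1 h at 37 °C; nitrite measured by Griess reaction at 543 nm, given as % NO2− (mol/mol) relative to compound added. At least two determinations in triplicate.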

Brain = assay: Antioxidant activity in Sprague-Dawley albino rat brain homogenate assessed as inhibition of hydroxyl radical dependent lipoperoxidation measuring malondialdehyde production at 100 uM after 30 mins by TBARS assay; assay type: functional, tissue-based
Procedure, shortened: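 Rat brain homogenized 10% (w/v) in phosphate buffer pH 7.4; 100 μL homogenate with 20 μM FeCl3 and 100 μM ascorbic acid (final), test compound at 100 μM final, 1 mL, 30 min at 37 °C. TBA/HCl added, boiled 10 min, n-butanol extraction, A532; TBARS as nmol MDA per 10 mg wet tissue vs tetramethoxypropane standard curve. At least two determinations in triplicate.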

[2] = target: Aldo-keto reductase family 1 member B1 (Rattus norvegicus) (UniProt P07943); assay: Ratio of KM07100 IC50 to compound IC50 for Sprague-Dawley albino rat lens ALR2; assay type: tissue-based; conditions: Lens of camera-type eye

Row | inhibition (Rattus norvegicus) | IC50 [1] | Ratio IC50 [2] | Structure (SMILES) | Activity (Liver) | inhibition (Brain)
1 | 35% | 1430 nM |  | [O-][n+]1onc2cc(OCc3ccc4ccccc4c3)ccc21 | 2% | Active
2 | inactive | 820 nM |  | [O-][n+]1onc2cc(OCc3ccc(F)cc3)ccc21 | inactive | Active
3 | 5% | 460 nM |  | O=[N+]([O-])c1cccc(COc2ccc3c(c2)no[n+]3[O-])c1 | 2% | Active
4 | 26% | 990 nM | 36 | [O-][n+]1onc2cc(OCc3ccccc3)ccc21 | 2% | 50%
5 | 19% | 920 nM |  | [O-][n+]1onc2cc(OCc3ccc(Cl)cc3)ccc21 | 2% | Active
6 | 14% | 1940 nM |  | [O-][n+]1onc2cc(OCc3ccc(C(F)(F)F)cc3)ccc21 | 2% | Active
7 | 20% |  |  | O=S(=O)(Oc1ccc2nonc2c1)c1ccc(Cl)s1 |  | 
8 | 38% | 420 nM |  | [O-][n+]1onc2cc(OCc3nc4ccccc4s3)ccc21 | inactive | Active
9 | inactive | 4520 nM |  | COc1ccc(COc2ccc3c(c2)no[n+]3[O-])cc1 | 2% | Active
10 | 19% | 7360 nM |  | [O-][n+]1onc2cc(OCc3ccc(Br)cc3)ccc21 | 2% | Active
11 | 11% | 5900 nM |  | [O-][n+]1onc2cc(OCCc3ccccc3)ccc21 | 2% | Active
12 | inactive | 1410 nM |  | [O-][n+]1onc2cc(OCc3ccc(Br)cc3F)ccc21 | inactive | Active
13 | 24% | 830 nM |  | Cc1ccc(COc2ccc3c(c2)no[n+]3[O-])cc1 | 2% | Active
14 |  |  |  | Cc1c(C)c2c(c(C)c1O)CC[C@@](C)(CCC[C@H](C)CCC[C@H](C)CCCC(C)C)O2 |  | Active
